{"source": "ChEMBL document CHEMBL5661979", "about": "“Pharmacological inhibition of BMK1 suppresses tumor growth through promyelocytic leukemia protein” (Cancer Cell, 2010)", "key": {"[1]": {"target": "Dual specificity mitogen-activated protein kinase kinase; MEK1/2 (Homo sapiens, UniProt P36507+Q02750)", "assay": "Inhibition of MAP2K1/MAP2K2 in human HeLa cells lysate pre incubated for 15 mins followed by ATP acyl phosphate probe addition and measured after 10 mins by LC-MS/MS analysis", "assay_type": "subcellular"}, "[2]": {"target": "T1, Aurora kinase A (Homo sapiens) (UniProt O14965)", "T1 sequence (whole entry)": "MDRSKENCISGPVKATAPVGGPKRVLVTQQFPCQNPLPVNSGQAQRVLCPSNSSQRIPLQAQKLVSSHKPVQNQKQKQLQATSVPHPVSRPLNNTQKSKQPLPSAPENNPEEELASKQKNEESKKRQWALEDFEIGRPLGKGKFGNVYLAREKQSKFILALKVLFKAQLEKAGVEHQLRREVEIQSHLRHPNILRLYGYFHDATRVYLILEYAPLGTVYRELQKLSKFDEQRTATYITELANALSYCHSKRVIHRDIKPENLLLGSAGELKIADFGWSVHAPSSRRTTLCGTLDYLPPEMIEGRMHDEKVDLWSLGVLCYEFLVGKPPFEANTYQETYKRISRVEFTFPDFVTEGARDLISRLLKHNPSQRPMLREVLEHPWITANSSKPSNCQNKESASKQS", "assay": "Inhibition of AurA in human HeLa cells lysate at 50 uM pre incubated for 15 mins followed by ATP acyl phosphate probe addition and measured after 10 mins by LC-MS/MS analysis relative to control", "assay_type": "subcellular", "settings": "time 25.0 min", "method_in_brief": "(§1)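 KiNativ-type profiling in HeLa lysate (5 mg/mL total protein). Lysate preincubated 15 min with inhibitor at 50, 10, 2, 0.8 or 0 μM, then ATP or ADP acylphosphate probe added (5 μM final) for 10 min. Reaction stopped with urea and analysed by targeted MS, using up to four fragment ions per kinase peptide-probe conjugate. % inhibition calculated against untreated lysate. Duplicate reactions.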"}, "[3]": {"assay": "Inhibition of HGK/MINK/TNIK in human HeLa cells lysate at 10 uM pre incubated for 15 mins followed by ATP acyl phosphate probe addition and measured after 10 mins by LC-MS/MS analysis relative to control", "settings": "25 min, condition cancer"}, "[4]": {"target": "Cyclin-dependent kinase 2 (Homo sapiens, UniProt P24941)", "assay": "Inhibition of CDK2 in human HeLa cells lysate at 10 uM pre incubated for 15 mins followed by ADP acyl phosphate probe addition and measured after 10 mins by LC-MS/MS analysis relative to control", "assay_type": "subcellular", "settings": "time 25.0 min", "method_in_brief": "(§2)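 KiNativ profiling in HeLa lysate (5 mg/mL total protein). Lysate incubated 15 min with inhibitor at 50, 10, 2, 0.8 or 0 μM. ATP or ADP acylphosphate probe then added (5 μM final) and reacted 10 min. Reaction stopped with urea and analysed by targeted MS, using up to four fragment ions per kinase peptide-probe conjugate. % inhibition taken against untreated lysate. Run in duplicate.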"}, "[5]": {"target": "Tyrosine-protein kinase Fer (Homo sapiens, UniProt P16591)", "sequence (P16591 whole entry, looked up)": "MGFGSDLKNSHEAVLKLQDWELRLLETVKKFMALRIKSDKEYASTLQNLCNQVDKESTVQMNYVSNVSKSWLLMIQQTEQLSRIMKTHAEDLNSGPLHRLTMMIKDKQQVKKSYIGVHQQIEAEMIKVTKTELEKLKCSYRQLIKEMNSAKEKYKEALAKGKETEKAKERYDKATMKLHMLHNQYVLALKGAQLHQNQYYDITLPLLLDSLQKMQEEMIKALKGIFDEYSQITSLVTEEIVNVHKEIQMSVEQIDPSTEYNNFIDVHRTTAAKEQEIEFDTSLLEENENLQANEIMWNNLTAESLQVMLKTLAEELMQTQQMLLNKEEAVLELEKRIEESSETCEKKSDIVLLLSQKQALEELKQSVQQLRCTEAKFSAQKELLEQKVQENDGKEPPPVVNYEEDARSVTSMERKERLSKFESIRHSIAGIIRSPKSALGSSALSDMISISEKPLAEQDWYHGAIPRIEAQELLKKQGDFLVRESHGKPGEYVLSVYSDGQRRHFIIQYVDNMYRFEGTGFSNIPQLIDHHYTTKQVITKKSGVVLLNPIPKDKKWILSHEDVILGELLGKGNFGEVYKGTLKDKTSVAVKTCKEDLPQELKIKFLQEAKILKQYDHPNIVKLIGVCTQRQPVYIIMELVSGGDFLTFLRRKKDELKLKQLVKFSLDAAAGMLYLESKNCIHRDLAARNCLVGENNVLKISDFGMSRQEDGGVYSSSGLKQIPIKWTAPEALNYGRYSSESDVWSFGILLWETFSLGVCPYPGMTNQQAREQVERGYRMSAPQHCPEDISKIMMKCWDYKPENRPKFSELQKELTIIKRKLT", "assay": "Inhibition of FER in human HeLa cells lysate at 10 uM pre incubated for 15 mins followed by ATP acyl phosphate probe addition and measured after 10 mins by LC-MS/MS analysis relative to control", "assay_type": "subcellular", "settings": "time 25.0 min"}, "[6]": {"target": "Serine/threonine-protein kinase Aurora (Homo sapiens, UniProt Q96GD4+Q9UQB9+O14965)", "assay": "Inhibition of AurA/AurB/AurC in human HeLa cells lysate at 10 uM pre incubated for 15 mins followed by ATP acyl phosphate probe addition and measured after 10 mins by LC-MS/MS analysis relative to control", "assay_type": "subcellular", "settings": "time 25.0 min", "method_in_brief": "as §1"}, "[7]": {"target": "Ribosomal protein S6 kinase alpha-5 (Homo sapiens, UniProt O75582)", "sequence (O75582 whole entry, the tested form may be a part)": "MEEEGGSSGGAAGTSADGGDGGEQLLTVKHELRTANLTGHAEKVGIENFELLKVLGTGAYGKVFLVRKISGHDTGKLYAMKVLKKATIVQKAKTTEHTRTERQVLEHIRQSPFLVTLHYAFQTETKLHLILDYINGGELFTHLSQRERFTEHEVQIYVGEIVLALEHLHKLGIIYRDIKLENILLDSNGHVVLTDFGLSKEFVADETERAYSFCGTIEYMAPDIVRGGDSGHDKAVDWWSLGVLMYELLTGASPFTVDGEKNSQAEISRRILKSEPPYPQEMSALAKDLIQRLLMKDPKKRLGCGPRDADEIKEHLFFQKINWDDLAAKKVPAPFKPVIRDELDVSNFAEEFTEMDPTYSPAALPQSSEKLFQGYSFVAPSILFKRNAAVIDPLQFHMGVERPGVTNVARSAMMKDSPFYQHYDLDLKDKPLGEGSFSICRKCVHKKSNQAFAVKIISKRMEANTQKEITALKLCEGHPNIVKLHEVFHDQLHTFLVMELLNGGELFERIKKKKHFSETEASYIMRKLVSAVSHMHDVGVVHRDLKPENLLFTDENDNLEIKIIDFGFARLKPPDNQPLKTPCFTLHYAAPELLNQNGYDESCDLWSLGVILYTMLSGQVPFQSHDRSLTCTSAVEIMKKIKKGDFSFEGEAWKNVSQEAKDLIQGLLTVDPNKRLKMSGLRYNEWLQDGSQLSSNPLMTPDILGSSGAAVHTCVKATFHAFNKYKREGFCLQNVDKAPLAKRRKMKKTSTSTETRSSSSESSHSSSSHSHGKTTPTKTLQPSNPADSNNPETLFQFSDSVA", "assay": "Inhibition of MSK1 domain 1 K2 site in human HeLa cells lysate pre incubated for 15 mins followed by ADP acyl phosphate probe addition and measured after 10 mins by LC-MS/MS analysis", "assay_type": "subcellular"}, "[8]": {"target": "Ribosomal protein S6 kinase alpha-1 (Homo sapiens, UniProt Q15418)", "assay": "Inhibition of RSK1 domain 2 in human HeLa cells lysate at 10 uM pre incubated for 15 mins followed by ATP acyl phosphate probe addition and measured after 10 mins by LC-MS/MS analysis relative to control", "assay_type": "subcellular", "settings": "time 25.0 min"}, "[9]": {"target": "Microtubule-associated serine/threonine-protein kinase 3 (Homo sapiens, UniProt O60307)", "assay": "Inhibition of MAST3 in human HeLa cells lysate pre incubated for 15 mins followed by ATP acyl phosphate probe addition and measured after 10 mins by LC-MS/MS analysis", "assay_type": "subcellular"}, "Insulin receptor": {"target": "Insulin receptor (Homo sapiens, UniProt P06213)", "assay": "Inhibition of INSR in human HeLa cells lysate pre incubated for 15 mins followed by ADP acyl phosphate probe addition and measured after 10 mins by LC-MS/MS analysis", "assay_type": "subcellular"}, "[10]": {"target": "Calcium/calmodulin-dependent protein kinase type 1D (Homo sapiens, UniProt Q8IU85)", "sequence (Q8IU85 whole entry, looked up)": "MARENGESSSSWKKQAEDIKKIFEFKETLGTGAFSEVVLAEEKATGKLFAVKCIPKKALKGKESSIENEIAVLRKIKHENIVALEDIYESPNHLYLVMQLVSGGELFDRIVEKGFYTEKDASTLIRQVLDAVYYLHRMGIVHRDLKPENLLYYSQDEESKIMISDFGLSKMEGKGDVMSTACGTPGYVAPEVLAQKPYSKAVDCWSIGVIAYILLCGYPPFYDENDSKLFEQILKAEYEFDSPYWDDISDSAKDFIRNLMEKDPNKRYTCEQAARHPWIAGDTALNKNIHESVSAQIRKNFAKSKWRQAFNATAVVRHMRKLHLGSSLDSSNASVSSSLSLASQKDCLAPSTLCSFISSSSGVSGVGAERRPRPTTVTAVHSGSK", "assay": "Inhibition of CAMK1d in human HeLa cells lysate at 50 uM pre incubated for 15 mins followed by ADP acyl phosphate probe addition and measured after 10 mins by LC-MS/MS analysis relative to control", "assay_type": "subcellular", "settings": "time 25.0 min", "method_in_brief": "as §1"}, "[11]": {"target": "Calcium/calmodulin-dependent protein kinase type II subunit gamma (Homo sapiens, UniProt Q13555)", "assay": "Inhibition of CAMK2g in human HeLa cells lysate at 10 uM pre incubated for 15 mins followed by ADP acyl phosphate probe addition and measured after 10 mins by LC-MS/MS analysis relative to control", "assay_type": "subcellular", "settings": "time 25.0 min", "method_in_brief": "as §1"}, "[12]": {"assay": "Plasma concentration in C57Bl/6 mouse at 50 mg/kg, ip administered for 4 day and measured 8 hr post last dose by LC-MS/MS analysis", "assay_type": "ADME, organism-based"}, "[13]": {"target": "Cyclin-dependent kinase 13 (Homo sapiens, UniProt Q14004)", "sequence (Q14004 whole entry, looked up)": "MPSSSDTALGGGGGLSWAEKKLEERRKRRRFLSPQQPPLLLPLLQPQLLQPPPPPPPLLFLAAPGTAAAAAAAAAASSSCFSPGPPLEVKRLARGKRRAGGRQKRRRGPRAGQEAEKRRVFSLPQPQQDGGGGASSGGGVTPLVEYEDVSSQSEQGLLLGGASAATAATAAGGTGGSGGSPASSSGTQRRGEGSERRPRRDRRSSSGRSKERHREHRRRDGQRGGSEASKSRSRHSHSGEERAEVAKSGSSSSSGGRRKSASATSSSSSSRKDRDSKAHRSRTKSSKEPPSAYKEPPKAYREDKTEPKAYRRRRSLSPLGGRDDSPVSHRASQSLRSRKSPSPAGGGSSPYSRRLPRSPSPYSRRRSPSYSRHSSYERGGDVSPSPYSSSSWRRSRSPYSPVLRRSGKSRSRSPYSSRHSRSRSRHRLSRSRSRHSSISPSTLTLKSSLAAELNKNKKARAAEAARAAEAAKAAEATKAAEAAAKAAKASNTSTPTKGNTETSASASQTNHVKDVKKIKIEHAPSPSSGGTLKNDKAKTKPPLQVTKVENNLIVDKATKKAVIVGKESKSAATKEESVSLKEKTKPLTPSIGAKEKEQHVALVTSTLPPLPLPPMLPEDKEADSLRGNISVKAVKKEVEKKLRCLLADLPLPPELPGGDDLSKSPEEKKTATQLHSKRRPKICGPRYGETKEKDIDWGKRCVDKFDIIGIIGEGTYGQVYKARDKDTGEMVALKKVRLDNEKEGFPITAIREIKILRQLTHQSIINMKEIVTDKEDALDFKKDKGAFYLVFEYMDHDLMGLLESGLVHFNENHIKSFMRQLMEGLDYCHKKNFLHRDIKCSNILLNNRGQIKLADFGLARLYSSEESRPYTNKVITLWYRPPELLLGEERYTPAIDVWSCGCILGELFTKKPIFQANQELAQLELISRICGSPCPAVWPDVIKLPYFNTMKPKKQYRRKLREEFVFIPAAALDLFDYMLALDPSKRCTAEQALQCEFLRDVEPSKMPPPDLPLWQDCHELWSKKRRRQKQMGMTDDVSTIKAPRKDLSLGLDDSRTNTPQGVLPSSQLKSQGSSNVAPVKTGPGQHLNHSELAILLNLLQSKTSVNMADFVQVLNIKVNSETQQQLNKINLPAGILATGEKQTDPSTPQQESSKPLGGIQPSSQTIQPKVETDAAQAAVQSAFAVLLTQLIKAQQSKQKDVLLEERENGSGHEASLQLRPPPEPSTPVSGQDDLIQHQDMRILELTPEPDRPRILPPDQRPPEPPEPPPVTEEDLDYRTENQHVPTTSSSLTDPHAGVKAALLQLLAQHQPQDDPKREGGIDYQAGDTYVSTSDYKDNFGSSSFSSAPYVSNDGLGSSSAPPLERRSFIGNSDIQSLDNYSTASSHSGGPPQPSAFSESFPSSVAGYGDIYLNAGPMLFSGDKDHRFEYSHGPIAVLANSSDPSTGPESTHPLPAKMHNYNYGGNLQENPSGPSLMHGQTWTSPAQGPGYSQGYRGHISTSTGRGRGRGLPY", "assay": "Inhibition of CHED in human HeLa cells lysate at 2 uM pre incubated for 15 mins followed by ADP acyl phosphate probe addition and measured after 10 mins by LC-MS/MS analysis relative to control", "assay_type": "subcellular", "settings": "time 25.0 min", "method_in_brief": "as §2"}, "[14]": {"target": "STE20-like serine/threonine-protein kinase (Homo sapiens, UniProt Q9H2G2)", "assay": "Inhibition of SLK in human HeLa cells lysate pre incubated for 15 mins followed by ADP acyl phosphate probe addition and measured after 10 mins by LC-MS/MS analysis", "assay_type": "subcellular"}, "[15]": {"target": "Phosphatidylinositol 5-phosphate 4-kinase type-2 beta (Homo sapiens) (UniProt P78356)", "sequence (P78356 whole entry)": "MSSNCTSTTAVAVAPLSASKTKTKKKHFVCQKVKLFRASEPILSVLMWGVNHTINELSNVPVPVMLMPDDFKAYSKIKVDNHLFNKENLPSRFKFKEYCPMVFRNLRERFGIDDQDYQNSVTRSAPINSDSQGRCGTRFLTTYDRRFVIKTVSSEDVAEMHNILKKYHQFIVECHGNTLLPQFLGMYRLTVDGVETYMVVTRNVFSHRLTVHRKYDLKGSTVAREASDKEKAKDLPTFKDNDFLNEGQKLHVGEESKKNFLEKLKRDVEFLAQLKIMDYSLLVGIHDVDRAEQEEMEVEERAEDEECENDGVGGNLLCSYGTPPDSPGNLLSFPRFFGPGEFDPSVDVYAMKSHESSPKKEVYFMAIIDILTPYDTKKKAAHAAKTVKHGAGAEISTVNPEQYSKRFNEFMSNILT", "assay": "Inhibition of PIP5K2B in human HeLa cells lysate at 2 uM pre incubated for 15 mins followed by ATP acyl phosphate probe addition and measured after 10 mins by LC-MS/MS analysis relative to control", "assay_type": "subcellular", "settings": "time 25.0 min"}, "[16]": {"target": "Serine/threonine-protein kinase LATS2 (Homo sapiens, UniProt Q9NRM7)", "sequence (Q9NRM7 whole entry)": "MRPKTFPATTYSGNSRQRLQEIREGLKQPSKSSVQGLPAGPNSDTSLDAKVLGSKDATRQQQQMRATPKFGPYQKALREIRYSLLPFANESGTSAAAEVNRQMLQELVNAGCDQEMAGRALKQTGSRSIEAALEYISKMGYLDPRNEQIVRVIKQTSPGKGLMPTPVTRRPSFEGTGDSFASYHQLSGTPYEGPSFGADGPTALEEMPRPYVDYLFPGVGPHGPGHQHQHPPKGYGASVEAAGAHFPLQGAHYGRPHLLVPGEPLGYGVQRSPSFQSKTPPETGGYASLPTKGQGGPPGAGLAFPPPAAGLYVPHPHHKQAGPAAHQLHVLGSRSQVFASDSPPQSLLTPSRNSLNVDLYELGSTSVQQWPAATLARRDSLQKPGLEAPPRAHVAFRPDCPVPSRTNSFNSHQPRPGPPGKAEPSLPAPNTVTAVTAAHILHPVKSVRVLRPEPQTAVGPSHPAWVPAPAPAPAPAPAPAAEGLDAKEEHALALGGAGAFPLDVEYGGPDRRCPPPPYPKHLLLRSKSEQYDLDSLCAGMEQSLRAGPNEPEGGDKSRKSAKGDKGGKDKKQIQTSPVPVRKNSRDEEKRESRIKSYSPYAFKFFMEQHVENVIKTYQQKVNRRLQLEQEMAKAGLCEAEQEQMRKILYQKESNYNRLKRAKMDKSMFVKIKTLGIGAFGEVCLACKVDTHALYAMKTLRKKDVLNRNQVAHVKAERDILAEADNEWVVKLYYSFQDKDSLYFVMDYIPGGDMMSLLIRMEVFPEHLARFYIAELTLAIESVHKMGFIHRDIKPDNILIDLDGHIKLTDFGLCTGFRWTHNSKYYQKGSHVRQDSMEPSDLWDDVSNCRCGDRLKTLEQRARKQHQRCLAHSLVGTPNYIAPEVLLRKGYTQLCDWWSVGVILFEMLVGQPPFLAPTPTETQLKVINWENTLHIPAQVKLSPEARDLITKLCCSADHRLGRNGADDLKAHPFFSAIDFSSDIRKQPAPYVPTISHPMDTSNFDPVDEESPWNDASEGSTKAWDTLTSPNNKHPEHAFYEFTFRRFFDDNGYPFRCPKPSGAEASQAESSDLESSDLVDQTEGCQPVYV", "assay": "Inhibition of LATS2 in human HeLa cells lysate pre incubated for 15 mins followed by ADP acyl phosphate probe addition and measured after 10 mins by LC-MS/MS analysis", "assay_type": "subcellular"}, "[17]": {"assay": "Toxicity in C57Bl/6 mouse assessed as effect on alanine aminotransferase level at 50 mg/kg, ip for 14 days (reference value: 35 U/L)", "assay_type": "organism-based", "settings": "in vivo, 336 h, time 14 day"}, "[18]": {"target": "p38 delta/gamma (Homo sapiens) (UniProt O15264+P53778)", "assay": "Inhibition of p38d/p38g in human HeLa cells lysate at 2 uM pre incubated for 15 mins followed by ATP acyl phosphate probe addition and measured after 10 mins by LC-MS/MS analysis relative to control", "assay_type": "subcellular", "settings": "time 25.0 min"}, "[19]": {"target": "Ribosomal protein S6 kinase alpha-3 (Homo sapiens, UniProt P51812)", "assay": "Inhibition of RSK2 domain 2 in human HeLa cells lysate at 50 uM pre incubated for 15 mins followed by ADP acyl phosphate probe addition and measured after 10 mins by LC-MS/MS analysis relative to control", "assay_type": "subcellular", "settings": "time 25.0 min"}}, "data": [{"smiles": "CCOc1cc(N2CCC(O)CC2)ccc1Nc1ncc2c(n1)N(C)c1ccccc1C(=O)N2C", "values": [{"measurement": "IC50", "setting": "[1]", "result": "> 50", "unit": "µM"}, {"measurement": "inhibition", "setting": "[2]", "result": 13.1, "unit": "%"}, {"measurement": "inhibition at 10 µM", "setting": "[3]", "result": -6.3, "unit": "%"}, {"measurement": "inhibition", "setting": "[4]", "result": -3.8, "unit": "%"}, {"measurement": "inhibition", "setting": "[5]", "result": 0, "unit": "%"}, {"measurement": "inhibition", "setting": "[6]", "result": -7.7, "unit": "%"}, {"measurement": "IC50", "setting": "[7]", "result": "> 50", "unit": "µM"}, {"measurement": "inhibition", "setting": "[8]", "result": 20.9, "unit": "%"}, {"measurement": "IC50", "setting": "[9]", "result": "> 50", "unit": "µM"}, {"measurement": "IC50", "setting": "Insulin receptor", "result": "> 50", "unit": "µM"}, {"measurement": "inhibition", "setting": "[10]", "result": -1.9, "unit": "%"}, {"measurement": "inhibition", "setting": "[11]", "result": -2.3, "unit": "%"}, {"measurement": "concentration at 96 h", "setting": "[12]", "result": 9, "unit": "µM"}, {"measurement": "inhibition", "setting": "[13]", "result": 28.1, "unit": "%"}, {"measurement": "IC50", "setting": "[14]", "result": "> 50", "unit": "µM"}, {"measurement": "inhibition", "setting": "[15]", "result": -2.7, "unit": "%"}, {"measurement": "IC50", "setting": "[16]", "result": "> 50", "unit": "µM"}, {"measurement": "Activity", "setting": "[17]", "result": 402, "unit": "U/L"}, {"measurement": "inhibition", "setting": "[18]", "result": 100, "unit": "%"}, {"measurement": "inhibition", "setting": "[19]", "result": 49, "unit": "%"}]}]}
